≈ marks a conversion by molar mass, not a printed value.
Columns and labels:
Cavia porcellus [1] = species: Cavia porcellus; test: Positive inotropic activity in spontaneously beating guinea pig atria; type: functional, organism-based
In short: (§1)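 Guinea pig atria, spontaneously beating, in Ringer solution at 32 °C gassed with 95% O2/5% CO2. Isometric force recorded at 0.5–1 g initial tension after 30 min stabilization. Compounds in water or propylene glycol given cumulatively at 0.01–30 μg/mL, with 7 min contact per dose. EC50 for a 50% force increase taken graphically from the dose-response curve, in triplicate.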

Felis catus = test: Effective dose for lowering blood pressure in anesthetized cat when administered intravenously; type: functional; settings: iv
In short: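 Cats of either sex, 3–4 kg, under ether induction and chloralose (70 mg/kg iv). Compounds in distilled water or propylene glycol were given iv via the femoral vein at 0.01–10 mg/kg. Fall in mean arterial pressure read 10 min post-dose. ED20 taken graphically from the log dose-response curve, with doses run in triplicate.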

Cavia porcellus [2] = species: Cavia porcellus; test: Positive inotropic activity was assessed in spontaneously beating guinea pig atria; NA=Not active; type: functional, organism-based; in short: as §1

| Compound | EC50 (Cavia porcellus [1]) [µg/mL] | ED20 (Felis catus) [mg/kg] | EC50 (Cavia porcellus [2]) |
| --- | --- | --- | --- |
| C=C[C@@]1(C)CC(=O)[C@]2(O)C3(C)C(C(OC(=O)CCCCN4CCCCC4)C(O)[C@@]2(C)O1)C(C)(C)CC[C@@H]3O.Cl (stereo partly drawn) | > 30 | 1 | – |
| C=C[C@@]1(C)CC(=O)[C@]2(O)C3(C)C(C(OC(=O)CN4CCC(O)(c5ccccc5)CC4)C(O)[C@@]2(C)O1)C(C)(C)CC[C@@H]3O (stereo partly drawn) | 3 (≈ 5.12 µM) | 5 | – |
| C=C[C@@]1(C)CC(=O)[C@]2(O)C3(C)C(C(OC(=O)CN4CCCC4)C(O)[C@@]2(C)O1)C(C)(C)CC[C@@H]3O.Cl (stereo partly drawn) | 3 | 1 | – |
| C=C[C@@]1(C)CC(=O)[C@]2(O)C3(C)C(C(O)C(OC(=O)Cn4cc(C(=O)OCC)c(=O)c5ccc(C(F)(F)F)cc54)[C@@]2(C)O1)C(C)(C)CC[C@@H]3O (stereo partly drawn) | – | – | Not Active |
| C=C[C@@]1(C)CC(=O)[C@]2(O)C3(C)C(C(OC(=O)CN4CCC(NC(=O)c5ccccc5)CC4)C(O)[C@@]2(C)O1)C(C)(C)CC[C@@H]3O (stereo partly drawn) | 1.2 (≈ 1.96 µM) | 4 | – |
| Nc1cc(N2CCCCC2)nc(N)[n+]1[O-] [MINOXIDIL] | – | 0.9 | – |
| C=C[C@@]1(C)CC(=O)[C@]2(O)C3(C)C(C(OC(=O)CCCN4CCOCC4)C(O)[C@@]2(C)O1)C(C)(C)CC[C@@H]3O.Cl (stereo partly drawn) | – | 2 | Not Active |
| C=C[C@@]1(C)CC(=O)[C@]2(O)C3(C)C(C(O)C(OC(=O)C(C)N4CCN(C)CC4)[C@@]2(C)O1)C(C)(C)CC[C@@H]3O.Cl (stereo partly drawn) | – | 10 | Not Active |
| C=C[C@@]1(C)CC(=O)[C@]2(O)C3(C)C(C(OC(=O)CN4CCCC(C)C4)C(O)[C@@]2(C)O1)C(C)(C)CC[C@@H]3O.Cl (stereo partly drawn) | > 30 | 5.4 | – |
| CC(CCc1ccc(O)cc1)NCCc1ccc(O)c(O)c1 (stereo not drawn) [DOBUTAMINE] | 0.3 (≈ 0.995 µM) | – | – |
| C=C[C@@]1(C)CC(=O)[C@]2(O)C3(C)C(C(O)C(OC(=O)CCN4C(=O)c5ccccc5C4=O)[C@@]2(C)O1)C(C)(C)CC[C@@H]3O (stereo partly drawn) | > 30 | 10 | – |
| C=C[C@@]1(C)CC(=O)[C@]2(O)C3(C)C(C(OC(=O)Cn4cnc5c4c(=O)n(C)c(=O)n5C)C(O)[C@@]2(C)O1)C(C)(C)CC[C@@H]3O (stereo partly drawn) | 3 (≈ 5.1 µM) | 4.5 | – |
| C=C[C@@]1(C)CC(=O)[C@]2(O)C3(C)C(C(O)C(OC(=O)CN4CCC(NC(=O)c5ccccc5)CC4)[C@@]2(C)O1)C(C)(C)CC[C@@H]3O (stereo partly drawn) | – | 3 | Not Active |
| C=C[C@@]1(C)CC(=O)[C@]2(O)C3(C)C(C(OC(=O)CNCc4ccccc4)C(O)[C@@]2(C)O1)C(C)(C)CC[C@@H]3O.Cl (stereo partly drawn) | 10 | 3.5 | – |
| C=C[C@@]1(C)CC(=O)[C@]2(O)C3(C)C(C(O)C(OC(=O)Cn4cnc5c4c(=O)n(C)c(=O)n5C)[C@@]2(C)O1)C(C)(C)CC[C@@H]3O (stereo partly drawn) | 0.74 (≈ 1.26 µM) | 3 | – |
| C=C[C@@]1(C)CC(=O)[C@]2(O)C3(C)C(C(OC(=O)CN4CCN(C)CC4)C(O)[C@@]2(C)O1)C(C)(C)CC[C@@H]3O.Cl (stereo partly drawn) | 30 | 1.3 | – |
| C=C[C@@]1(C)CC(=O)[C@]2(O)C3(C)C(C(O)C(OC(=O)CN4CCC(O)CC4)[C@@]2(C)O1)C(C)(C)CC[C@@H]3O.Cl (stereo partly drawn) | > 30 | 3 | – |
| C=C[C@@]1(C)CC(=O)[C@]2(O)C3(C)C(C(O)C(OC(=O)Cn4nnc5ccccc54)[C@@]2(C)O1)C(C)(C)CC[C@@H]3O (stereo partly drawn) | > 30 | 3 | – |
| C=C[C@@]1(C)CC(=O)[C@]2(O)C3(C)C(C(O)C(OC(=O)Cn4c(=O)c5c(ncn5COCCOC)n(C)c4=O)[C@@]2(C)O1)C(C)(C)CC[C@@H]3O (stereo partly drawn) | 2 (≈ 3.02 µM) | 6 | – |
| C=C[C@@]1(C)CC(=O)[C@]2(O)C3(C)C(C(O)C(OC(=O)CCN4CCN(C)CC4)[C@@]2(C)O1)C(C)(C)CC[C@@H]3O.Cl (stereo partly drawn) | – | – | Not Active |
| C=C[C@@]1(C)CC(=O)[C@]2(O)C3(C)C(C(O)C(OC(=O)CCCN4CCCCC4)[C@@]2(C)O1)C(C)(C)CC[C@@H]3O.Cl (stereo partly drawn) | > 30 | 0.3 | – |
| C=C[C@@]1(C)CC(=O)[C@]2(O)C3(C)C(C(O)C(OC(=O)CN(C)C4CCCCC4)[C@@]2(C)O1)C(C)(C)CC[C@@H]3O (stereo partly drawn) | – | 10 | Not Active |
| C=C[C@@]1(C)CC(=O)[C@]2(O)C3(C)C(C(O)C(OC(=O)C(C)n4cnc5c4c(=O)n(C)c(=O)n5C)[C@@]2(C)O1)C(C)(C)CC[C@@H]3O (stereo partly drawn) | 0.9 (≈ 1.49 µM) | 5 | – |
| C=C[C@@]1(C)CC(=O)[C@]2(O)C3(C)C(C(O)C(OC(=O)CCCn4cnc5c4c(=O)n(C)c(=O)n5C)[C@@]2(C)O1)C(C)(C)CC[C@@H]3O (stereo partly drawn) | – | 3 | Not Active |
| C=C[C@@]1(C)CC(=O)[C@]2(O)C3(C)C(C(OC(=O)C(C)N4CCOCC4)C(O)[C@@]2(C)O1)C(C)(C)CC[C@@H]3O.Cl (stereo partly drawn) | > 30 | 3 | – |
| C=C[C@@]1(C)CC(=O)[C@]2(O)C3(C)C(C(O)C(OC(=O)CN4CCCCC4)[C@@]2(C)O1)C(C)(C)CC[C@@H]3O.Cl (stereo partly drawn) | > 30 | 10 | – |

| Compound | EC50 (Cavia porcellus [1]) [µg/mL] | ED20 (Felis catus) [mg/kg] | EC50 (Cavia porcellus [2]) |
| --- | --- | --- | --- |
| C=C[C@@]1(C)CC(=O)[C@]2(O)C3(C)C(C(OC(=O)C(C)N4CCCCC4)C(O)[C@@]2(C)O1)C(C)(C)CC[C@@H]3O.Cl (stereo partly drawn) | – | 1 | Not Active |
| C=C[C@@]1(C)CC(=O)[C@]2(O)C3(C)C(C(O)C(OC(=O)CN4CCN(C)CC4)[C@@]2(C)O1)C(C)(C)CC[C@@H]3O.Cl (stereo partly drawn) | > 30 | 0.9 | – |
| C=C[C@@]1(C)CC(=O)[C@]2(O)C3(C)C(C(OC(=O)C(C)Nc4ccccc4)C(O)[C@@]2(C)O1)C(C)(C)CC[C@@H]3O.Cl (stereo partly drawn) | – | 6.2 | Not Active |
| C=C[C@@]1(C)CC(=O)[C@]2(O)C3(C)C(C(O)C(OC(=O)CN4CCCC4)[C@@]2(C)O1)C(C)(C)CC[C@@H]3O.Cl (stereo partly drawn) | 1.8 | 4 | – |
| C=C[C@@]1(C)CC(=O)[C@]2(O)C3(C)C(C(O)C(OC(=O)CN(CC)CC)[C@@]2(C)O1)C(C)(C)CC[C@@H]3O.Cl (stereo partly drawn) | 10 | 2 | – |
| C=C[C@@]1(C)CC(=O)[C@]2(O)C3(C)C(C(O)C(OC(=O)C(C)Nc4ccccc4)[C@@]2(C)O1)C(C)(C)CC[C@@H]3O (stereo partly drawn) | – | 3 | Not Active |
| C=C[C@@]1(C)CC(=O)[C@]2(O)C3(C)C(C(OC(=O)CN4CCSCC4)C(O)[C@@]2(C)O1)C(C)(C)CC[C@@H]3O.Cl (stereo partly drawn) | 1.5 | 5 | – |
| C=C[C@@]1(C)CC(=O)[C@]2(O)C3(C)C(C(OC(=O)CN4CCCCCC4)C(O)[C@@]2(C)O1)C(C)(C)CC[C@@H]3O.Cl (stereo partly drawn) | 1.9 | 1 | – |
| C=C[C@@]1(C)CC(=O)[C@]2(O)C3(C)C(C(O)C(OC(=O)CCCCN4CCCCC4)[C@@]2(C)O1)C(C)(C)CC[C@@H]3O.Cl (stereo partly drawn) | 30 | 1 | – |
| C=C[C@@]1(C)CC(=O)[C@]2(O)C3(C)C(C(O)C(OC(=O)CCN4CCCCC4)[C@@]2(C)O1)C(C)(C)CC[C@@H]3O.Cl (stereo partly drawn) | 1 | – | – |
| C=C[C@@]1(C)CC(=O)[C@]2(O)C3(C)C(C(O)C(OC(=O)Cn4cnc5ccccc54)[C@@]2(C)O1)C(C)(C)CC[C@@H]3O (stereo partly drawn) | – | 10 | Not Active |
| C=C[C@@]1(C)CC(=O)[C@]2(O)C3(C)C(C(OC(=O)CCCN4CCCCC4)C(O)[C@@]2(C)O1)C(C)(C)CC[C@@H]3O.Cl (stereo partly drawn) | – | 3 | Not Active |
| C=C[C@@]1(C)CC(=O)[C@]2(O)C3(C)C(C(O)C(OC(=O)CN4CCC(C)CC4)[C@@]2(C)O1)C(C)(C)CC[C@@H]3O.Cl (stereo partly drawn) | > 30 | 10 | – |
| C=C[C@@]1(C)CC(=O)[C@]2(O)C3(C)C(C(O)C(OC(=O)CN4CCCC(C)C4)[C@@]2(C)O1)C(C)(C)CC[C@@H]3O.Cl (stereo partly drawn) | > 30 | 10 | – |
| C=C[C@@]1(C)CC(=O)[C@]2(O)C3(C)C(C(O)C(OC(=O)CN4CCSCC4)[C@@]2(C)O1)C(C)(C)CC[C@@H]3O.Cl (stereo partly drawn) | > 30 | 3 | – |
| C=C[C@@]1(C)CC(=O)[C@]2(O)C3(C)C(C(OC(=O)CN(C)C4CCCCC4)C(O)[C@@]2(C)O1)C(C)(C)CC[C@@H]3O.ClC(Cl)Cl (stereo partly drawn) | – | 3.5 | Not Active |
| C=C[C@@]1(C)CC(=O)[C@]2(O)C3(C)C(C(O)C(OC(=O)CNc4ccccc4)[C@@]2(C)O1)C(C)(C)CC[C@@H]3O (stereo partly drawn) | > 10 | 2 | – |
| C=C[C@@]1(C)CC(=O)[C@]2(O)C3(C)C(C(OC(=O)CCN4CCN(C)CC4)C(O)[C@@]2(C)O1)C(C)(C)CC[C@@H]3O.Cl (stereo partly drawn) | 0.2 | 1.4 | – |
| C=C[C@@]1(C)CC(=O)[C@]2(O)C3(C)C(C(O)C(OC(=O)CCN4CCOCC4)[C@@]2(C)O1)C(C)(C)CC[C@@H]3O.Cl (stereo partly drawn) | – | – | Not Active |
| C=C[C@@]1(C)CC(=O)[C@]2(O)C3(C)C(C(O)C(OC(=O)CCCN4CCN(C)CC4)[C@@]2(C)O1)C(C)(C)CC[C@@H]3O.Cl (stereo partly drawn) | – | 0.8 | Not Active |
| C=C[C@@]1(C)CC(=O)[C@]2(O)C3(C)C(C(O)C(OC(=O)C(C)N4CCCCC4)[C@@]2(C)O1)C(C)(C)CC[C@@H]3O (stereo partly drawn) | > 30 | 4.5 | – |
| C=C[C@@]1(C)CC(=O)[C@]2(O)C3(C)C(C(O)C(OC(=O)C(C)(C)N4CCOCC4)[C@@]2(C)O1)C(C)(C)CC[C@@H]3O.Cl (stereo partly drawn) | 3 | 1.8 | – |
| C=C[C@@]1(C)CC(=O)[C@]2(O)C3(C)C(C(O)C(OC(=O)CCCCCCCCCCCN4CCOCC4)[C@@]2(C)O1)C(C)(C)CC[C@@H]3O.Cl (stereo partly drawn) | – | 1.6 | Not Active |
| C=C[C@@]1(C)CC(=O)[C@]2(O)C3(C)C(C(OC(=O)C(C)N4CCN(C)CC4)C(O)[C@@]2(C)O1)C(C)(C)CC[C@@H]3O.Cl (stereo partly drawn) | – | 3 | Not Active |
| C=C[C@@]1(C)CC(=O)[C@]2(O)C3(C)C(C(O)C(OC(=O)CCCN4CCOCC4)[C@@]2(C)O1)C(C)(C)CC[C@@H]3O.Cl (stereo partly drawn) | 10 | 1.8 | – |
| C=C[C@@]1(C)CC(=O)[C@]2(O)C3(C)C(C(O)C(OC(=O)CNC(C)(C)C)[C@@]2(C)O1)C(C)(C)CC[C@@H]3O.Cl (stereo partly drawn) | > 30 | 1 | – |
